Screening data: PubChem, Johns Hopkins Ion Channel Center
The list is not random: actives were taken first. Their share in the collection is about 3.5%.
MrgX1 PAM: human MrgX1 positive allosteric modulation, primary screen; 0.63% of 310,000 active; Q96LB2; B-score at 10 µM; MrgX1-HEK293, Fluo-4 calcium flux, FDSS; stronger effect = higher value;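 active = plate-corrected calcium response at least 3 library SD above typical, normal starting fluorescence, not activating the receptor alone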;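 also: compound read alongside a low EC10 to EC30 dose of BAM8-22 agonist; peak minus trough fluorescence over baseline measured at the second addition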
Target sequence (Q96LB2 whole entry, looked up): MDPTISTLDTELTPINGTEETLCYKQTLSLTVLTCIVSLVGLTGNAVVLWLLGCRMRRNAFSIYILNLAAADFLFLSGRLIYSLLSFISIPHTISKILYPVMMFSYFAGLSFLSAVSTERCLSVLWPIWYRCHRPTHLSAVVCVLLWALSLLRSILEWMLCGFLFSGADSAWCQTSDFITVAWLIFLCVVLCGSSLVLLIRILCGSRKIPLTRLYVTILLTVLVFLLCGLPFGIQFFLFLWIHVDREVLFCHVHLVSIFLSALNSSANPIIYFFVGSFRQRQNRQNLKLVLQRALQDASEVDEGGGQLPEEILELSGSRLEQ
MrgX1 antagonist: human MrgX1 receptor antagonism, primary screen | AID 588676 | B-score at 10 µM | Q96LB2 | MRGX1-HEK293 calcium flux, Fluo-4, BAM8-22 antagonism; stronger effect = lower value | 1.3% of 310,000 active;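 active = calcium-response B-score plate-corrected more than 3 library SD below zero, starting fluorescence within 5 deviations, no agonist response on first addition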;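 also: peak minus trough fluorescence over baseline after final BAM8-22 challenge near maximal dose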
RGS4 pot: RGS4 potentiation or activation | HEK293 M3R/inducible RGS4, carbachol calcium flux Fluo4; stronger effect = lower value | B-score at 10 µM | 0.92% of 310,000 active;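 active = B-score of the integrated calcium signal more than 4 SD below the library mean, with starting fluorescence not abnormally high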;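 also: negative B-score means reduced calcium response which marks RGS4 activation or potentiation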
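System – HEK293 FlpIn-TREx cells, stable M3R, doxycycline-inducible RGS4 · Reagent – ECmax carbachol challenge · Times – compound preincubation 20 min at room temperature before agonist · Technique – Fluo4 fluorescence kinetic imaging of calcium · Measure – B score of integrated Fluo4 ratio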
MrgX1 ag: activates human MrgX1 receptor signaling; 0.44% of 310,000 active; Q96LB2; B-score at 10 µM; AID 588627; MrgX1-HEK293 cells, Fluo-4 calcium fluorescence, agonist mode; stronger effect = higher value;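 active = calcium response B-score plate-corrected fluorescence ratio at least 3 library SD, with starting fluorescence B-score inside 5 SD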
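System: HEK293 cells stably expressing human MrgX1 receptor; Dosing: test compound in the initial addition of three; Schedule: overnight plating, then 30 min 37 °C plus 30 min room-temperature dye loading; Detection: kinetic calcium dye fluorescence, Fluo-4 NW; Controls: per-plate positive and negative controls for Z′ factor.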
RGS4 block: human RGS4 inhibition; B-score at 10 µM; AID 463165; 0.45% of 310,000 active; HEK293 M3R/RGS4 inducible, Fluo-4 calcium flux; stronger effect = higher value; triggered by carbachol at its EC20; P49798;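 active = B-score, a plate-corrected calcium signal, over three deviations above library mean, with baseline fluorescence within five deviations of library mean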;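 also: RGS4 expression induced by doxycycline in cells with stable M3 receptor; B-score is computed from the integrated fluorescence ratio over baseline after carbachol; higher B-score means a larger calcium signal and so more RGS4 inhibition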
Target sequence (P49798 whole entry, looked up): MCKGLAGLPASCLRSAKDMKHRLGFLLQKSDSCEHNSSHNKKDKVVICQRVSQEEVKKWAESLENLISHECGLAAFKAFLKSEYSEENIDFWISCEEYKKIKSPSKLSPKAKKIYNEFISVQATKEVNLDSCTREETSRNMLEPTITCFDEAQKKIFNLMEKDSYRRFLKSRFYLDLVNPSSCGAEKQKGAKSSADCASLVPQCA
Numbers without * were called inactive; i = inactive; · = no result shown.

SMILES	MrgX1 PAM	MrgX1 antagonist	RGS4 pot	MrgX1 ag	RGS4 block
CC(C)Nc1nc(Cl)nc(NNC(=O)C(C)Oc2ccccc2)n1 (stereo unspecified)	i	i	i	i	i
CC(=O)c1ccc(NS(=O)(=O)c2cccc(C(=O)Nc3ccccc3C(=O)O)c2)cc1	i	i	i	i	i
COc1ccc(C(=O)CC(=O)c2ccccc2)cc1	i	i	i	i	i
COc1cc(/C=N/NC(=O)C2C3CCCCC32C)cc(Br)c1O (stereo unspecified)	i	i	i	i	i
O=C(COc1ccccc1Cl)Nc1cc(NC(=O)COc2ccccc2Cl)cc(C(=O)O)c1	i	i	i	i	i
COc1ccc(CN(C(=O)CSc2nnc(-c3ccccc3F)o2)c2ccc(F)cc2)cc1	i	i	-7.82*	i	i
CN1CCc2c(sc(NC(=O)Cc3ccccc3)c2C(N)=O)C1	i	i	i	i	i
C#CCSc1nnc(-c2ccc(C)cc2)o1	i	i	i	i	i
COc1cccc(-c2nc(C(=O)NCC3CCCO3)cc3c2[nH]c2ccccc23)c1 (stereo unspecified)	i	i	-7.19*	i	i
Cc1ccsc1/C=C/c1ccc2cccc(O)c2n1	i	-4.98*	i	i	i
O=C(NNS(=O)(=O)c1ccc(F)cc1)c1cccc(O)c1	i	i	i	i	i
COc1ccc(CCNC(=O)C2CCC(=O)N(CC3CCCCC3)C2)cc1 (stereo unspecified)	·	·	-7.12*	·	i
Clc1ccc(-c2cn(-c3ccccc3)c3[n+]2CCS3)cc1	i	i	-8.67*	i	i
O=C1/C(=C\c2cc(Br)cc(Br)c2O)SC(=S)N1Cc1ccccc1	i	-6.12*	i	i	i
CCc1ccc(C2=CC(c3cc(Br)ccc3F)n3ncnc3N2)cc1 (stereo unspecified)	11*	i	·	i	·
CCN(CC)CCNC(=O)CSc1c2c(nc3cc(Cl)ccc13)CCCC2	i	i	-7.32*	i	i
O=C(CCCC(=O)N(c1ccc(F)cc1)C(C(=O)NC1CCCC1)c1ccc(O)cc1)Nc1ccccn1 (stereo unspecified)	i	i	i	i	i
CCOc1cc(CNCCO)cc(Br)c1OCc1ccc(Cl)cc1Cl	i	i	-7.68*	i	i
N#CCCCN1C(=O)C(=C(C#N)C#N)c2ccccc21	i	i	i	32.9*	i
CN(C)CCNC(=O)c1cccc(S(=O)(=O)Nc2ccc(F)cc2)c1	i	i	i	i	i
COc1ccc(-c2noc3c2-c2nc(-c4ccc(C)cc4)sc2CC3)cc1	i	-4.64*	i	i	i
O=C(C(=O)N1CCN(c2ccc(F)cc2)CC1)c1cn(CC(=O)N2CCOCC2)c2ccccc12	i	i	i	i	i
O=c1[nH]c2ccccc2nc1-c1ccccc1	i	i	i	i	i
COc1ccc(Nc2nc(-c3ccccc3O)nc3ccccc23)cc1	i	i	-6.96*	i	i
COc1ccc(-c2cc(C(F)(F)F)c3c(N)c(C(=O)NCCSC)sc3n2)cc1	i	i	i	i	i
SMILES	MrgX1 PAM	MrgX1 antagonist	RGS4 pot	MrgX1 ag	RGS4 block
CCOc1cc(CNCCSc2nnnn2C)cc(Br)c1OCc1ccccc1F	i	-4.73*	i	i	i
Cc1ccc(C)n1-c1ccc(C(=O)N/N=C/c2ccncc2)cc1	10*	i	i	i	i
CCN1C(=O)[C@@H]2C(C(=O)c3cnccn3)=NN[C@@H]2C1=O	i	i	i	i	i
COc1ccc(-n2ncc3c(N4CCN(Cc5ccccc5)CC4)ncnc32)cc1	i	i	-7.36*	i	i
Cc1cc(C)c(OCC(=O)Nc2ccc(NC(=O)c3ccco3)cc2)c([N+](=O)[O-])c1	i	i	·	i	·
CN1C(=O)C2(C(C#N)=C(N)Oc3c2oc(CO)cc3=O)c2ccccc21 (stereo unspecified)	i	i	i	i	i
COc1ccc2oc(C(=O)OCC(=O)Nc3ccccc3)c(C)c2c1	i	i	i	i	i
C=CCNC(=O)CC(=O)N/N=C/c1cccc(C)c1	i	-4.56*	i	i	i
CCOC(=O)C1=C(N)n2c(s/c(=C/c3ccco3)c2=O)=C(C(=O)OC)C1c1ccco1 (stereo unspecified)	i	-5.74*	i	i	i
O=c1onc(-c2ccccc2Cl)n1-c1ccccc1Cl	i	i	i	i	i
COc1ccc(NC(=O)c2ccccc2NS(C)(=O)=O)cc1OC	i	i	i	i	i
CCc1nc(SCC(=O)N2CCCC2)c2c(=O)n(C)c(=O)n(C)c2n1	i	i	i	i	i
CC(=O)NC(Cc1ccc(F)cc1)C(=O)NC1CCN(C(=O)NCc2ccccc2)CC1 (stereo unspecified)	i	i	i	i	i
O=[N+]([O-])c1ccc(Oc2ccc(S(=O)(=O)N3CCOCC3)cn2)cc1	i	-7.96*	i	i	i
O=C1c2cccc3c([N+](=O)[O-])ccc(c23)C(=O)N1c1ccc(Cl)cn1	i	i	i	i	i
CCCCC[C@H](O)/C=C/[C@H]1CCC(=O)[C@@H]1CCCCCCC(=O)N1CCCCC1CO (stereo partly specified)	i	i	-8.47*	48.3*	i
O=C(CC1SC(=Nc2ccccc2)N(CCCO)C1=O)Nc1ccc(Cl)cc1 (stereo unspecified)	i	-4.59*	-9.07*	i	i
CC(O)CSc1nc2c(c(=O)[nH]c(=O)n2C)n1Cc1ccccc1Cl (stereo unspecified)	i	i	i	i	i
CN1CCCCC1CCN1c2ccccc2Sc2ccc(S(C)=O)cc21 (stereo unspecified)	i	i	-7.28*	i	i
Cc1[nH]n(-c2ccccc2)c(=O)c1C(c1ccccc1[N+](=O)[O-])C(C#N)C#N (stereo unspecified)	i	i	i	35.9*	i
CCCn1c(O)c(N=Nc2ccc3ccccc3n2)c2ccccc21	i	-4.79*	i	i	i
Oc1cccc2c(NC(=S)Nc3ccc(SC(F)F)cc3)cccc12	i	-5.31*	i	i	i
COc1ccccc1-c1coc2cc(O)cc(O)c2c1=O	i	i	i	34.1*	i
CC1CCC(=C(C#N)C(=O)Nc2cccc(Cl)c2)CC1 (stereo unspecified)	i	i	i	i	i
